Reference: ChEMBL document CHEMBL3259819, “Antimicrobial peptides from skin secretions of Hypsiboas pulchellus (Anura: Hylidae)” (J Nat Prod, 2014)
Values after ≈ are worked out from the molar mass of the structure shown. Where a SMILES comes first, the peptide text is derived from it.

Tests used:
Bacillus subtilis = assay: Antimicrobial activity against Bacillus subtilis; format: functional
[1] = Toxicity in erythrocytes (unknown origin) assessed as hemolytic activity; format: cell-based, Erythrocyte; conditions: read-out: HD50 (the source's name)
Outline: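 Human erythrocytes from heparinised blood, spun 3000 rpm for 10 min after three saline washes, used at 0.4% (v/v) in isotonic saline. Equal volumes incubated with increasing concentrations (0.4 to 4.4 mg/mL for extracts) for 60 min at 37 °C. Cells spun at 3000 rpm for 5 min and supernatant A405 read. Lysis by 1% Triton X-100 served as 100%.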

Pseudomonas aeruginosa = assay: Antimicrobial activity against Pseudomonas aeruginosa; format: functional
Staphylococcus aureus [2] = assay: Antimicrobial activity against Staphylococcus aureus; format: functional
Escherichia coli [3] = assay: Antimicrobial activity against Escherichia coli; format: functional
Enterococcus faecalis = assay: Antimicrobial activity against Enterococcus faecalis; format: functional
[4] = Hemolytic activity in human erythrocytes assessed as lowest concentration required to hemolysis after 60 mins; format: ADME, cell-based; conditions: erythrocyte, 1 h
Outline: (§1)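 Human erythrocytes came from heparinized blood, were washed three times in saline and pelleted, then suspended at 0.4% (v/v) in isotonic saline. 1 mL cells was mixed with 1 mL peptide dilution and held 60 min at 37 °C. After centrifugation, supernatant absorbance was read at 405 nm, with lysis by 1% Triton X-100 set as 100%.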

[5] = Hemolytic activity in human erythrocytes at 20 uM after 60 mins; format: ADME, cell-based, Erythrocyte; conditions: read-out: Activity; outline: as §1
[6] = Therapeutic index, ratio of hemolytic activity in human erythrocytes assessed as lowest concentration required for hemolysis to MIC for Escherichia coli; format: cell-based; conditions: read-out: TI
Outline: (§2)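 TI is the lowest hemolytic concentration divided by the MIC, calculated per peptide and strain. LHC is the lowest peptide concentration giving 100% hemolysis of human erythrocytes (60 min, 37 °C). Where 100% hemolysis was not reached at 320 μM, 640 μM was used. MICs came from microtiter broth dilution against E. coli ATCC 25922 or S. aureus ATCC 25929.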

Staphylococcus aureus [7] = assay: Antimicrobial activity against Staphylococcus aureus ATCC 25929 after 18 to 24 hrs by microtitre dilution method; format: functional
Outline: (§3)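 Modified microtiter broth dilution (Hancock method for AMPs). Strains were activated 24 h at 37 °C in Mueller-Hinton broth, and the inoculum was set to 5 × 10^7 cfu/mL. Tests ran in diluted MHB for 18 to 24 h at 37 °C. Peptides were solubilised in water with 10% acetic acid; the top assay concentration was 1280 μg/mL. MIC is the lowest concentration inhibiting growth.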

[8] = Therapeutic index, ratio of hemolytic activity in human erythrocytes assessed as lowest concentration required for hemolysis to MIC for Staphylococcus aureus; format: cell-based; conditions: read-out: TI; outline: as §2
Escherichia coli [9] = assay: Antimicrobial activity against Escherichia coli ATCC 25922 after 18 to 24 hrs by microtitre dilution method; format: functional; outline: as §3
[10] = Hemolytic activity in human erythrocytes at 320 uM after 60 mins; format: ADME, cell-based, Erythrocyte; conditions: read-out: Activity; outline: as §1

Row | Compound | MIC (Bacillus subtilis) [µM] | MIC (Pseudomonas aeruginosa) [µM] | MIC (Staphylococcus aureus [2]) [µM] | MIC (Escherichia coli [3]) [µM] | MIC (Enterococcus faecalis) [µM] | MIC (Staphylococcus aureus [7]) [µM] | MIC (Escherichia coli [9]) [µM] | HC50 [1] [µM] | MHC [4] [µM] | hemolysis at 1 h, 20 µM [5] [%] | selectivity ratio [6] | selectivity ratio [8] | hemolysis at 1 h, 320 µM [10] [%]
1 | CC(C)C[C@H](NC(=O)[C@H](C)NC(=O)[C@@H](NC(=O)[C@H](CCCCN)NC(=O)CNC(=O)[C@@H](NC(=O)[C@@H](NC(=O)[C@H](CCCCN)NC(=O)CNC(=O)[C@H](CC(C)C)NC(=O)[C@H](CO)NC(=O)[C@H](CCCCN)NC(=O)[C@H](CC(C)C)NC(=O)[C@H](CCCCN)NC(=O)[C@H](CC(=O)O)NC(=O)[C@H](CC(C)C)NC(=O)[C@H](Cc1c[nH]c2ccccc12)NC(=O)[C@H](C)N)C(C)C)C(C)C)C(C)C)C(=O)NCC(=O)N[C@H](C(=O)N[C@@H](C)C(=O)N[C@@H](CCC(N)=O)C(=O)N[C@@H](CC(N)=O)C(=O)N[C@@H](Cc1ccc(O)cc1)C(=O)N[C@@H](CC(C)C)C(=O)N[C@@H](CC(N)=O)C(=O)N1CCC[C@H]1C(=O)N[C@@H](CCC(N)=O)C(=O)N[C@@H](CCC(N)=O)C(=O)O)C(C)C (H-AWLDKLKSLGKVVGKVALGVAQNYLNPQQ-OH) | – | 10 (≈ 31.4 µg/mL) | 20 (≈ 62.8 µg/mL) | 5 (≈ 15.7 µg/mL) | – | – | – | – | – | – | – | – | –
2 | CC(C)C[C@H](NC(=O)[C@H](CC(C)C)NC(=O)[C@@H](NC(=O)[C@@H]1CCCN1C(=O)[C@H](CCCCN)NC(=O)[C@@H](N)[C@@H](C)O)[C@@H](C)O)C(=O)NCC(=O)N[C@@H](CC(C)C)C(=O)N1CCC[C@H]1C(=O)N[C@@H](CC(C)C)C(=O)NCC(=O)N[C@@H](C)C(=O)NCC(=O)N1CCC[C@H]1C(=O)N[C@@H](C)C(=O)N[C@@H](C)C(=O)NCC(=O)N1CCC[C@H]1C(=O)NCC(=O)N[C@@H](CCCCN)C(=O)N[C@@H](CCCNC(=N)N)C(N)=O (H-TKPTLLGLPLGAGPAAGPGKR-NH2) | – | – | – | – | – | 8 (≈ 15.8 µg/mL) | 16 (≈ 31.5 µg/mL) | – | 640 | – | 40 | 80 | ≤ 12
3 | CC(C)C[C@H](NC(=O)[C@H](CO)NC(=O)[C@@H]1CCCN1C(=O)[C@H](CO)NC(=O)[C@H](CC(C)C)NC(=O)[C@@H](N)CCCCN)C(=O)NCC(=O)N1CCC[C@H]1C(=O)N[C@H](C(=O)N[C@@H](CO)C(=O)N[C@@H](CCCCN)C(=O)NCC(=O)N[C@@H](CCCCN)C(=O)N[C@@H](CC(C)C)C(=O)N[C@@H](CC(C)C)C(=O)N[C@@H](C)C(=O)NCC(=O)N[C@@H](CCC(N)=O)C(=O)N[C@@H](CCCNC(=N)N)C(N)=O)C(C)C (H-KLSPSLGPVSKGKLLAGQR-NH2) | – | – | – | – | – | 66 (≈ 128 µg/mL) | 33 (≈ 63.9 µg/mL) | – | 320 | – | 9.7 | 4.9 | 100

Now from value to compound, other results behind:

Row | MIC (Bacillus subtilis) [µM] | MIC (Pseudomonas aeruginosa) [µM] | MIC (Staphylococcus aureus [2]) [µM] | MIC (Escherichia coli [3]) [µM] | MIC (Enterococcus faecalis) [µM] | MIC (Staphylococcus aureus [7]) [µM] | MIC (Escherichia coli [9]) [µM] | Compound | HC50 [1] [µM] | MHC [4] [µM] | hemolysis at 1 h, 20 µM [5] [%] | selectivity ratio [6] | selectivity ratio [8] | hemolysis at 1 h, 320 µM [10] [%]
4 | 8 (≈ 14.9 µg/mL) | 64 (≈ 119 µg/mL) | 8 (≈ 14.9 µg/mL) | 32 (≈ 59.7 µg/mL) | 16 (≈ 29.8 µg/mL) | – | – | CC[C@H](C)[C@H](N)C(=O)N[C@@H](Cc1ccccc1)C(=O)NCC(=O)N[C@@H](C)C(=O)N[C@H](C(=O)N[C@@H](CC(C)C)C(=O)N1CCC[C@H]1C(=O)N[C@@H](CC(C)C)C(=O)N[C@@H](C)C(=O)N[C@@H](CC(C)C)C(=O)NCC(=O)N[C@@H](C)C(=O)N[C@@H](CC(C)C)C(=O)N[C@@H](CCCCN)C(=O)N[C@@H](CC(N)=O)C(=O)N[C@@H](CC(C)C)C(=O)N[C@H](C(=O)N[C@@H](CCCCN)C(=O)O)[C@@H](C)CC)[C@@H](C)CC (H-IFGAILPLALGALKNLIK-OH) | 18 | – | – | – | – | –
5 | – | 64 (≈ 83.9 µg/mL) | 8 (≈ 10.5 µg/mL) | 32 (≈ 42 µg/mL) | – | – | – | CC[C@H](C)[C@H](NC(=O)CN)C(=O)N[C@@H](CC(C)C)C(=O)N[C@@H](CC(=O)O)C(=O)N[C@@H](C)C(=O)N[C@H](C(=O)N[C@@H](CCCCN)C(=O)N[C@@H](C)C(=O)N[C@H](C(=O)N[C@@H](C)C(=O)N[C@@H](CCCCN)C(=O)N[C@@H](C)C(=O)N[C@@H](C)C(=O)NCC(=O)O)[C@@H](C)CC)[C@@H](C)CC (H-GILDAIKAIAKAAG-OH) | – | – | – | – | – | –
6 | – | – | – | – | – | 17 (≈ 32.2 µg/mL) | 17 (≈ 32.2 µg/mL) | CC(C)C[C@H](NC(=O)CNC(=O)[C@H](C)NC(=O)[C@H](CC(C)C)NC(=O)[C@H](CC(C)C)NC(=O)[C@@H](NC(=O)[C@H](CCCCN)NC(=O)[C@H](CC(C)C)NC(=O)[C@H](CC(C)C)NC(=O)[C@H](C)NC(=O)[C@@H]1CCCN1C(=O)[C@H](CC(C)C)NC(=O)[C@H](C)NC(=O)[C@@H](NC(=O)CNC(=O)[C@H](CC(C)C)NC(=O)[C@@H](N)CCCNC(=N)N)[C@@H](C)O)[C@@H](C)O)C(=O)N[C@@H](CC(N)=O)C(=O)NCC(N)=O (H-RLGTALPALLKTLLAGLNG-NH2) | – | 25 | > 90 | 1.5 | 1.5 | –
